# According to ChEMBL document CHEMBL3826880, “Synthesis and evaluation of (+)-decursin derivatives as inhibitors of the Wnt/β-catenin pathway” (Bioorg Med Chem Lett, 2016):
# Activity calls are given as the source filed them. The calls are words filed in the database; no cut-off is given here.
# Test system: not listed separately
# Test: Cytotoxicity against human PC3 cells assessed as cell viability after 24 to 48 hrs by cell Titer-Glo assay
# Type: functional, cell-based
# Details: PC-3
# Summary of the method: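 Androgen-independent PC3 cells in 96-well plates were exposed to varying compound concentrations for 24 h (figure legend) or 48 h (methods note). Viability was measured in triplicate with the CellTiter-Glo luminescent assay.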
row,Compound,IC50
1,CC(=O)Oc1cccc(/C=C/C(=O)O[C@H]2Cc3cc4ccc(=O)oc4cc3OC2(C)C)c1,8.97 µM

# Target: T1, Catenin beta-1 (Homo sapiens) (UniProt P35222)
# T1 sequence (whole entry): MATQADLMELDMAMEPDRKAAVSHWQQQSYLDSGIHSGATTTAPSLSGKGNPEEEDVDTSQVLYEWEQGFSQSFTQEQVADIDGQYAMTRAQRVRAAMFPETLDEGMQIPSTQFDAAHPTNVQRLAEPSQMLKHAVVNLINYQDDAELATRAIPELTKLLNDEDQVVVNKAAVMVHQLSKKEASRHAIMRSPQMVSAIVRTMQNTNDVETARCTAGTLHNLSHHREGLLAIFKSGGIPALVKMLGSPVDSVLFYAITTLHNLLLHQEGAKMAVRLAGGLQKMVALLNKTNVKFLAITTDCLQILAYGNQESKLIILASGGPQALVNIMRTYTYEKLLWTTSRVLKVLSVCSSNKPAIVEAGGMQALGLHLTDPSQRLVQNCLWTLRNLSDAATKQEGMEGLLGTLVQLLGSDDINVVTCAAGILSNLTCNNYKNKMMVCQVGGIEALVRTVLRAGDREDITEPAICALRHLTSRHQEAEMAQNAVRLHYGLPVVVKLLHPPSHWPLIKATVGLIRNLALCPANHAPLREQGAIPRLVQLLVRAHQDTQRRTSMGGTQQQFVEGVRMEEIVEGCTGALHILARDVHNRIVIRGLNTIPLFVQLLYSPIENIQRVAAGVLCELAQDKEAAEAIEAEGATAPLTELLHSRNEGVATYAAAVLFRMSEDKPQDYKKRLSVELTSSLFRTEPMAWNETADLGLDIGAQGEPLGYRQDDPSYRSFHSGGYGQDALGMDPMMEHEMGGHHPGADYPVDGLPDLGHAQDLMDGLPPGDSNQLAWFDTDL
# Test: Inhibition of beta-catenin levels in human PC3 cells assessed as downregulation of cyclinD1 levels at 12.5 to 50 uM after 15 hrs by Western blot analysis
# Type: cell-based
# Details: PC-3
# Summary of the method: (§1)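 PC3 cells were incubated with vehicle (DMSO) or compound for 15 h. Cell extracts were western blotted with anti-cyclin D1 and anti-myc antibodies, then reprobed with anti-actin as the control, with ECL detection.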
row,Compound,inhibition
1,CC(=O)Oc1cccc(/C=C/C(=O)O[C@H]2Cc3cc4ccc(=O)oc4cc3OC2(C)C)c1,Active

# Test system: not listed separately
# Test: Inhibition of Wnt/beta-catenin pathway in human HEK293 cells at 20 uM after 15 hrs by TOPflash dual luciferase reporter gene assay
# Type: cell-based
# Details: not given
# Summary of the method: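 HEK293 TOPFlash reporter cells were seeded at 15,000 cells/well in duplicate and grown 24 h. Compounds were then added with Wnt3a-conditioned medium from Wnt3a-secreting L cells (0.22-filtered, two harvests combined); controls ran with or without Wnt3a-CM. After 15 h, dual luciferase activity was read as RLU normalized to cell titer, averaged over three experiments. Single-concentration screen at 20 µM.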
row,Compound,inhibition
1,CC1(C)Oc2cc3oc(=O)ccc3cc2C[C@@H]1OC(=O)/C=C/c1ccc([N+](=O)[O-])cc1,34.3%
2,CC(=O)Oc1ccccc1/C=C/C(=O)O[C@H]1Cc2cc3ccc(=O)oc3cc2OC1(C)C,95.9%
3,COc1ccc(/C=C/C(=O)O[C@H]2Cc3cc4ccc(=O)oc4cc3OC2(C)C)cc1OC,42.3%
4,CC(=O)Oc1cccc(/C=C/C(=O)O[C@H]2Cc3cc4ccc(=O)oc4cc3OC2(C)C)c1,97%
5,CC(=O)Oc1ccccc1CCC(=O)O[C@H]1Cc2cc3ccc(=O)oc3cc2OC1(C)C,23.1%
6,COc1cccc(CCC(=O)O[C@H]2Cc3cc4ccc(=O)oc4cc3OC2(C)C)c1OC,13.5%
7,CC1(C)Oc2cc3oc(=O)ccc3cc2C[C@@H]1OC(=O)/C=C/c1cccc(O)c1,93.3%
8,CC(=O)Oc1cc(/C=C/C(=O)O[C@H]2Cc3cc4ccc(=O)oc4cc3OC2(C)C)cc(OC(C)=O)c1OC(C)=O,67.4%
9,COc1ccc(OC)c(/C=C/C(=O)O[C@H]2Cc3cc4ccc(=O)oc4cc3OC2(C)C)c1,65.3%
10,CC1(C)Oc2cc3oc(=O)ccc3cc2C[C@@H]1OC(=O)CCc1ccc(O)cc1,32.8%
11,CC1(C)Oc2cc3oc(=O)ccc3cc2C[C@@H]1OC(=O)CCc1ccccc1,10.6%
12,CC1(C)Oc2cc3oc(=O)ccc3cc2C[C@@H]1OC(=O)/C=C/c1ccc(O)c(O)c1,99.5%
13,COc1ccc(CCC(=O)O[C@H]2Cc3cc4ccc(=O)oc4cc3OC2(C)C)cc1,41.5%
14,CC1(C)Oc2cc3oc(=O)ccc3cc2C[C@@H]1OC(=O)CCc1ccc(O)c(O)c1,68%
15,CC1(C)Oc2cc3oc(=O)ccc3cc2C[C@@H]1OC(=O)CCc1cccc(O)c1O,81.4%
16,COc1cccc(/C=C/C(=O)O[C@H]2Cc3cc4ccc(=O)oc4cc3OC2(C)C)c1,87.5%
17,COc1ccc(/C=C/C(=O)O[C@H]2Cc3cc4ccc(=O)oc4cc3OC2(C)C)c(OC)c1,52.8%
18,COc1cc(OC)c(OC)cc1/C=C/C(=O)O[C@H]1Cc2cc3ccc(=O)oc3cc2OC1(C)C,59.6%
19,CC(=O)Oc1cccc(CCC(=O)O[C@H]2Cc3cc4ccc(=O)oc4cc3OC2(C)C)c1OC(C)=O,77.7%
20,CC(=O)Oc1ccc(CCC(=O)O[C@H]2Cc3cc4ccc(=O)oc4cc3OC2(C)C)cc1,12%
21,CC1(C)Oc2cc3oc(=O)ccc3cc2C[C@@H]1OC(=O)CCc1cccc(O)c1,42%
22,COc1ccccc1/C=C/C(=O)O[C@H]1Cc2cc3ccc(=O)oc3cc2OC1(C)C,88.3%
23,COc1ccc(OC)c(CCC(=O)O[C@H]2Cc3cc4ccc(=O)oc4cc3OC2(C)C)c1,19.9%

row,Compound,inhibition
1,CC(=O)Oc1ccc(/C=C/C(=O)O[C@H]2Cc3cc4ccc(=O)oc4cc3OC2(C)C)cc1,79.6%
2,CC1(C)Oc2cc3oc(=O)ccc3cc2C[C@@H]1OC(=O)/C=C/c1cccc(Br)c1,84.8%
3,COc1cc(/C=C/C(=O)O[C@H]2Cc3cc4ccc(=O)oc4cc3OC2(C)C)cc(OC)c1OC,46.9%
4,CC1(C)Oc2cc3oc(=O)ccc3cc2C[C@@H]1OC(=O)/C=C/c1ccc(Br)cc1,40.1%
5,CC1(C)Oc2cc3oc(=O)ccc3cc2C[C@@H]1OC(=O)/C=C/c1cc(O)c(O)c(O)c1,75.3%
6,CC1(C)Oc2cc3oc(=O)ccc3cc2C[C@@H]1OC(=O)/C=C/c1cccc(O)c1O,95.7%
7,COc1ccccc1CCC(=O)O[C@H]1Cc2cc3ccc(=O)oc3cc2OC1(C)C,50.4%
8,CC(C)=CC(=O)O[C@H]1Cc2cc3ccc(=O)oc3cc2OC1(C)C [DECURSIN],79.4%
9,CC1(C)Oc2cc3oc(=O)ccc3cc2C[C@@H]1OC(=O)/C=C/c1ccccc1O,94.2%
10,CC1(C)Oc2cc3oc(=O)ccc3cc2C[C@@H]1OC(=O)/C=C/c1ccccc1,81.1%
11,CC1(C)Oc2cc3oc(=O)ccc3cc2C[C@@H]1OC(=O)CCc1ccccc1O,10%
12,CC1(C)Oc2cc3oc(=O)ccc3cc2C[C@@H]1OC(=O)/C=C/c1cccc(F)c1,93.6%
13,COc1cccc(/C=C/C(=O)O[C@H]2Cc3cc4ccc(=O)oc4cc3OC2(C)C)c1OC,57.8%
14,CC1(C)Oc2cc3oc(=O)ccc3cc2C[C@@H]1OC(=O)/C=C/c1ccc(O)cc1,78.1%
15,COc1ccc(/C=C/C(=O)O[C@H]2Cc3cc4ccc(=O)oc4cc3OC2(C)C)cc1,54.8%
16,CC(=O)Oc1cccc(CCC(=O)O[C@H]2Cc3cc4ccc(=O)oc4cc3OC2(C)C)c1,27.5%
17,CC(=O)Oc1ccc(/C=C/C(=O)O[C@H]2Cc3cc4ccc(=O)oc4cc3OC2(C)C)cc1OC(C)=O,94%
18,COc1cccc(CCC(=O)O[C@H]2Cc3cc4ccc(=O)oc4cc3OC2(C)C)c1,49.9%
19,COc1ccc(CCC(=O)O[C@H]2Cc3cc4ccc(=O)oc4cc3OC2(C)C)cc1OC,25.1%
20,CC(=O)Oc1cccc(/C=C/C(=O)O[C@H]2Cc3cc4ccc(=O)oc4cc3OC2(C)C)c1OC(C)=O,89.7%
21,CC(=O)Oc1ccc(CCC(=O)O[C@H]2Cc3cc4ccc(=O)oc4cc3OC2(C)C)cc1OC(C)=O,46.4%
22,COc1ccc(CCC(=O)O[C@H]2Cc3cc4ccc(=O)oc4cc3OC2(C)C)c(OC)c1,18.8%

# Test system: not listed separately
# Test: Antitumor activity against human PC3 cells xenografted in athymic nude mouse at 50 mg/kg, ip administered daily for 5 weeks
# Type: functional
# Details: PC-3, ip, 840 h, read-out: TGI
row,Compound,inhibition in vivo at 50 mg/kg
1,CC1(C)Oc2cc3oc(=O)ccc3cc2C[C@@H]1OC(=O)/C=C/c1ccc(O)c(O)c1,> 80%

# Test system: not listed separately
# Test: Inhibition of Wnt/beta-catenin pathway in human HEK293 cells assessed as decrease in Wnt3a-CM-induced beta-catenin response transcription after 15 hrs by TOPflash dual luciferase reporter gene assay
# Type: cell-based
# Details: HEK293, 15 h
row,Compound,IC50
1,CC(=O)Oc1cccc(/C=C/C(=O)O[C@H]2Cc3cc4ccc(=O)oc4cc3OC2(C)C)c1,9.85 µM

# Target: T1, Catenin beta-1 (Homo sapiens)
# Test: Downregulation of cytoplasmic beta-catenin levels in human PC3 cells after 15 hrs by Western blot analysis
# Type: cell-based
# Details: PC-3
# Summary of the method: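 Cytosolic fractions from PC3 cells (DMEM, 10% FBS) treated with vehicle (DMSO) or compound were western blotted with a β-catenin antibody, then reprobed with anti-actin as the fraction control.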
row,Compound,Activity
1,CC(=O)Oc1cccc(/C=C/C(=O)O[C@H]2Cc3cc4ccc(=O)oc4cc3OC2(C)C)c1,Dose-dependent effect

# Target: T1, Catenin beta-1 (Homo sapiens)
# Test: Inhibition of beta-catenin levels in human PC3 cells assessed as downregulation of c-myc levels at 12.5 to 50 uM after 15 hrs by Western blot analysis
# Type: cell-based
# Details: PC-3
# Summary of the method: as §1
row,Compound,inhibition
1,CC(=O)Oc1cccc(/C=C/C(=O)O[C@H]2Cc3cc4ccc(=O)oc4cc3OC2(C)C)c1,Active

# Target: T1, Catenin beta-1 (Homo sapiens)
# Test: Downregulation of Wnt3a-CM-induced beta-catenin levels in human HEK293 cells at 12.5 to 50 uM after 15 hrs by Western blot analysis
# Type: cell-based
# Details: not given
# Summary of the method: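 HEK293 reporter cells were treated with vehicle (DMSO) or compound in the presence of Wnt3a-CM for 15 h. Cytosolic proteins were western blotted with a β-catenin antibody, then reprobed for actin as the fraction control, with HRP secondary and ECL detection.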
row,Compound,Activity
1,CC(=O)Oc1cccc(/C=C/C(=O)O[C@H]2Cc3cc4ccc(=O)oc4cc3OC2(C)C)c1,Active

# Test system: not listed separately
# Test: Inhibition of Wnt/beta-catenin pathway in human HEK293 cells after 15 hrs by TOPflash dual luciferase reporter gene assay
# Type: cell-based
# Details: HEK293, 15 h
row,Compound,IC50
1,CC1(C)Oc2cc3oc(=O)ccc3cc2C[C@@H]1OC(=O)/C=C/c1ccc(O)c(O)c1,12.3 µM
2,CC(C)=CC(=O)O[C@H]1Cc2cc3ccc(=O)oc3cc2OC1(C)C [DECURSIN],176 µM
